Measured values reported in article PMC5955861 (Oncogene, 2018).
Where two headings read alike, the source gives them in different places.

Tests used:
MV-4-11B = experiment: alamarBlue cell proliferation assay; type: cell-based, human; conditions: MV-4-11B cells
Outline: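 Cell lines from ATCC or DSMZ were cultured per supplier's instructions and STR-authenticated. MV-4-11B is a clone of MV-4-11 carrying heterozygous TP53 c.742C>T (p.R248W). Cells were exposed to test compound in 96-well format, and viability was read after incubation with alamarBlue.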

[1] = tested on: p-Ser2 POL-II in MV-4-11B cells; experiment: p-Ser2 POL-II custom MSD assay; type: cell-based; conditions: 5 µM LDC000067, 2 h
Outline: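 MV-4-11B cells were treated for 2 h with single agents or their combination. Phospho-Ser2 RNA Pol II was quantified with a custom Meso Scale Discovery multi-array assay.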

THP-1 AML cells = experiment: disseminated AML xenograft efficacy study; type: in vivo, CIEA-NOG mice; conditions: decitabine twice per week, 0.5 mg/kg i.p.

COc1ccccc1-c1cc(Nc2cccc(CS(N)(=O)=O)c2)ncn1 [LDC000067, reference compound]
EC50 (MV-4-11B): 5000 nM | p-Ser2 POL-II levels [1]: ~ 64 % of control

Nc1ncn([C@H]2C[C@H](O)[C@@H](CO)O2)c(=O)n1 [decitabine, reference compound]
survival prolongation (THP-1 AML cells): 26 days

Cc1sc2c(c1C)C(c1ccc(Cl)cc1)=N[C@@H](CC(=O)OC(C)(C)C)c1nnc(C)n1-2 [JQ1, reference compound]
EC50 (MV-4-11B; read-out: anti-proliferative EC50, biologically equivalent concentrations): 200 nM
